Results collected from several papers.
Protocols differ between the studies behind these lines. In brackets after ≈: the same amount, converted by molar mass.
Organism: Micrococcus luteus

O=C1NN=C(N=Cc2ccc(O)c(O)c2)C1=NNn1c(-c2ccccc2)nc2ccccc2c1=O  MIC (microbial growth; broth dilution; 24 h): 53.5 µM
CN[C@H](CC(C)C)C(=O)N[C@H]1C(=O)N[C@@H](CC(N)=O)C(=O)N[C@H]2C(=O)N[C@H]3C(=O)N[C@H](C(=O)N[C@H](C(=O)O)c4cc(O)cc(O)c4-c4cc3ccc4O)[C@H](O)c3ccc(c(Cl)c3)Oc3cc2cc(c3O[C@@H]2O[C@H](CO)[C@@H](O)[C@H](O)[C@H]2O[C@H]2C[C@](C)(N)[C@H](O)[C@H](C)O2)Oc2ccc(cc2Cl)[C@H]1O  MIC (microbial growth; broth dilution; ML01): 0.13 µg/mL
CN[C@H](CC(C)C)C(=O)N[C@H]1C(=O)N[C@@H](CC(N)=O)C(=O)N[C@H]2C(=O)N[C@H]3C(=O)N[C@H](C(=O)N[C@H](C(=O)O)c4cc(O)cc(O)c4-c4cc3ccc4O)[C@H](O)c3ccc(c(Cl)c3)Oc3cc2cc(c3O[C@@H]2O[C@H](CO)[C@@H](O)[C@H](O)[C@H]2O[C@H]2C[C@](C)(N)[C@H](O)[C@H](C)O2)Oc2ccc(cc2Cl)[C@H]1O  MIC (microbial growth; broth dilution; ATCC10240): 0.12 µg/mL
CC1=NN(CNc2c(O)c(S(=O)(=O)O)cc3ccccc23)C(=O)C1=NNn1c(-c2ccccc2)nc2ccccc2c1=O  MIC (microbial growth; broth dilution; 24 h): 83.7 µM
C/C=C(\C)c1cc(O)c(C)c(OC(=O)c2c(C)c(Cl)c(O)c(Cl)c2O)c1  MIC (microbial growth; broth dilution; ML01): 4 µg/mL
CC1(C)S[C@@H]2[C@H](NC(=O)[C@H](N)c3ccccc3)C(=O)N2[C@H]1C(=O)O  inhibition (microbial growth; agar dilution; ATCC10240; 26.93 µM): 100%
O=C(O)c1cn(C2CC2)c2cc(N3CCNCC3)c(F)cc2c1=O  inhibition zone (microbial growth; disc diffusion; 100 µg/mL; 24 h): 25 mm
O=C1NN=C(N=Cc2ccccc2O)C1=NNn1c(-c2ccccc2)nc2ccccc2c1=O  MIC (microbial growth; broth dilution; 24 h): 55.4 µM
O=C(O)CN1C(=O)/C(=C/c2ccc(-c3ccc(N(c4ccccc4)c4ccccc4)cc3)c3ccccc23)SC1=S  MBC (microbial killing; broth dilution; ATCC10240): 62.5 µg/mL (≈ 109 µM)
